Test results from PMC3268818 (Journal of Molecular Biology, 2011).

What was measured:
BclXL_FL [1] = assay: Steady-state fluorescence; parameters: species or system human; conditions: BclXL_FL alone, 5μM; SSF, excitation 290nm, pH 8.0, 25 °C
BclXL_FL [2] = assay: TEM of negatively-stained BclXL_FL; parameters: species or system human; conditions: 25μM BclXL_FL alone; 50mM Sodium phosphate, pH 8.0, negative staining
How it was run: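 Full-length His-tagged human BclXL (residues 1–233) was expressed in E. coli and purified by Ni-NTA and SEC. It was imaged at 25μM, alone or with a 10-molar excess of a 20-mer BH3 peptide, in 50mM sodium phosphate pH 8.0. Samples were negatively stained and viewed by TEM at 80kV and 105,000 magnification.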

[3] = SEC-coupled analytical light scattering; format: physicochemical, human; conditions: for oligomeric state in solution / Mw/Mn / Rg/Rh / dimer fraction / approximate mass of higher-order oligomer: ALS; for oligomeric state in solution / Rh / Mn / Mw/Mn / Mw / Rg / Rg/Rh / dimer fraction: pH 8, 10°C; for Rh: hydrodynamic radius, ALS (DLS); for Rh / Mn / Mw / Rg: at least three independent measurements; for Rh / Mn / Mw/Mn / Mw / Rg / Rg/Rh: ± one standard deviation; for Mn: number-average molar mass; for Mn / Mw / Rg: ALS (SLS); for Mw/Mn: polydispersity; for Mw: weighted-average molar mass; for Rg: radius of gyration; for Rg/Rh: shape ratio
How it was run: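 His-tagged human BclXL (residues 1–233 or 1–200) was expressed in E. coli and purified by Ni-NTA then SEC. It was run at 10–50μM starting concentration in 50mM sodium phosphate, 100mM NaCl, 1mM EDTA, 5mM β-mercaptoethanol, pH 8.0, on Superdex 200 at 1ml/min and 10°C. Mw, Mn and Rg came from triple-angle SLS (Zimm fit); Rh came from DLS at 90° (Stokes-Einstein). n≥3, ±SD.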

BclXL_FL [4] = assay: DSC thermal stability of BclXL_FL; format: physicochemical, human; conditions: BclXL_FL alone, 50mM Sodium phosphate, pH 8.0, 10–50μM protein, 40–120°C, 1°C/min, 3atm, repeated at least three times

Substance	oligomeric state in solution [3]	Rh ([3]; Dimer)	Mn ([3]; Dimer)	Mw/Mn ([3]; Dimer)	Mw ([3]; Dimer)	Rh ([3]; Monomer)	Mn ([3]; Monomer)	Mw/Mn ([3]; Monomer)	dimer fraction [3]	also measured
BclXL_FL: Full-length BclXL (residues 1–233), human, with an N-terminal His-tag, expressed in Escherichia coli	predominantly associates into higher-order oligomers	47 ± 2 Å	61 ± 3 kD	1.01 ± 0.01	62 ± 3 kD	36 ± 1 Å	31 ± 1 kD	1.00 ± 0.01	minor fraction	intrinsic fluorescence relative to BclXL_dTM (BclXL_FL [1]): much higher than that observed for the BclXL_dTM construct; TEM appearance (BclXL_FL [2]): rod-like appearance in solution; Rh ([3]; Multimer): 99 ± 2 Å; Mn ([3]; Multimer): 321 ± 25 kD; Mw/Mn ([3]; Multimer): 1.14 ± 0.02; Rg ([3]; Multimer): 107 ± 4 Å; Rg/Rh ([3]; Multimer): 1.10 ± 0.01; Mw ([3]; Multimer): 361 ± 26 kD; Rh ([3]; Polymer): 175 ± 6 Å; Mn ([3]; Polymer): 3134 ± 147 kD; Rg ([3]; Polymer): 198 ± 8 Å; Rg/Rh ([3]; Polymer): 1.13 ± 0.02; Mw ([3]; Polymer): 3355 ± 188 kD; oligomer equilibrium on SEC re-analysis ([3]; SEC-resolved fractions re-analyzed on SEC column): reversible monomer-dimer-multimer-polymer equilibrium; approximate mass of higher-order oligomer ([3]; multimer): ~ 300 kD; approximate mass of higher-order oligomer ([3]; polymer): ~ 3000 kD; melting temperature (Tm) (BclXL_FL [4]): > 120 °C
BclXL_dTM: BclXL in which the TM domain is deleted (residues 1–200), human, with an N-terminal His-tag, expressed in Escherichia coli	largely monomeric in solution	41 ± 3 Å	54 ± 2 kD	1.00 ± 0.01	54 ± 2 kD	33 ± 2 Å	28 ± 2 kD	1.00 ± 0.00	minor fraction	–
